ChEMBL document CHEMBL3826928, “Incorporation of Phosphonate into Benzonaphthyridine Toll-like Receptor 7 Agonists for Adsorption to Aluminum Hydroxide” (J Med Chem, 2016)
Activity calls are given as the source filed them. The calls are words filed in the database; no cut-off is given here.

What was measured:
Toll-like receptor 7 [1] = target: T1, Toll-like receptor 7 (Mus musculus, UniProt P58681); assay: Agonist activity at TLR7 in Balb/c mouse splenocytes assessed as induction of IL-6 secretion in supernatant after 18 hrs; type: cell-based
T1 sequence (P58681 whole entry): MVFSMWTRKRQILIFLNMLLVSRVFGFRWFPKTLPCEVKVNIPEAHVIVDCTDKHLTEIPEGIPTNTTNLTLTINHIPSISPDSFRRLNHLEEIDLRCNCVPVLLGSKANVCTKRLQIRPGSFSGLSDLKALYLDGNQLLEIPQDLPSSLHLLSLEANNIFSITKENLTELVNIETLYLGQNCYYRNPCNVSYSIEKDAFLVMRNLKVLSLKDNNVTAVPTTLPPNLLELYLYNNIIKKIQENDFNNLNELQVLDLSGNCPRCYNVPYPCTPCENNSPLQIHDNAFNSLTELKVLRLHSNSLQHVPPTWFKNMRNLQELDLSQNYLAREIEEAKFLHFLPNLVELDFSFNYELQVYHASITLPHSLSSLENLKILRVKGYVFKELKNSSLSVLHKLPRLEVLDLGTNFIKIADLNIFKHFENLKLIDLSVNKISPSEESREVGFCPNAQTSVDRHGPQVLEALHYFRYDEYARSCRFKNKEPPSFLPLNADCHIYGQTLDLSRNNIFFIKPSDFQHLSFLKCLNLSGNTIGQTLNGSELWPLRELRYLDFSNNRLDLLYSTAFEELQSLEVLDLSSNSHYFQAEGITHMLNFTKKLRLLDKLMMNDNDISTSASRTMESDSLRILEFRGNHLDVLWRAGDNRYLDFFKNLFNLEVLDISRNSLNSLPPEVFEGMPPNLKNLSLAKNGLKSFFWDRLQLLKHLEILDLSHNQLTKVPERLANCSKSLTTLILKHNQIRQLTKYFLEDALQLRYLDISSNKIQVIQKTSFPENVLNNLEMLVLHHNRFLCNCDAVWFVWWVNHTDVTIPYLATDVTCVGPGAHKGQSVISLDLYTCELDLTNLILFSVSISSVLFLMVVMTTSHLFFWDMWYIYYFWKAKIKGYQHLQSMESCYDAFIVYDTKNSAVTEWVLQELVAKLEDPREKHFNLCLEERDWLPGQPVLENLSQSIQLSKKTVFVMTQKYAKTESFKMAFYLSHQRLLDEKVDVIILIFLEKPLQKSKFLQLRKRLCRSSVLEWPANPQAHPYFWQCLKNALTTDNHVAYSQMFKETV
Procedure, shortened: (§1)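 Spleens from female BALB/c mice (6−10 weeks), single-cell suspension, RBC lysis; 5 × 10⁵ splenocytes per well in RPMI 1640 with 10% FCS, 2-ME. Compounds as sodium salts (1 equiv NaOH) from 10 mM water stocks, 3-fold 10-point dilutions from 30 μM.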

[2] = target: T2, Toll-like receptor 8 (Homo sapiens) (UniProt Q9NR97); assay: Agonist activity at human TLR8 expressed in HEK293 cells up to 30 uM incubated for 6 hrs by luciferase reporter gene assay relative to resiquimod; type: cell-based
T2 sequence (whole entry): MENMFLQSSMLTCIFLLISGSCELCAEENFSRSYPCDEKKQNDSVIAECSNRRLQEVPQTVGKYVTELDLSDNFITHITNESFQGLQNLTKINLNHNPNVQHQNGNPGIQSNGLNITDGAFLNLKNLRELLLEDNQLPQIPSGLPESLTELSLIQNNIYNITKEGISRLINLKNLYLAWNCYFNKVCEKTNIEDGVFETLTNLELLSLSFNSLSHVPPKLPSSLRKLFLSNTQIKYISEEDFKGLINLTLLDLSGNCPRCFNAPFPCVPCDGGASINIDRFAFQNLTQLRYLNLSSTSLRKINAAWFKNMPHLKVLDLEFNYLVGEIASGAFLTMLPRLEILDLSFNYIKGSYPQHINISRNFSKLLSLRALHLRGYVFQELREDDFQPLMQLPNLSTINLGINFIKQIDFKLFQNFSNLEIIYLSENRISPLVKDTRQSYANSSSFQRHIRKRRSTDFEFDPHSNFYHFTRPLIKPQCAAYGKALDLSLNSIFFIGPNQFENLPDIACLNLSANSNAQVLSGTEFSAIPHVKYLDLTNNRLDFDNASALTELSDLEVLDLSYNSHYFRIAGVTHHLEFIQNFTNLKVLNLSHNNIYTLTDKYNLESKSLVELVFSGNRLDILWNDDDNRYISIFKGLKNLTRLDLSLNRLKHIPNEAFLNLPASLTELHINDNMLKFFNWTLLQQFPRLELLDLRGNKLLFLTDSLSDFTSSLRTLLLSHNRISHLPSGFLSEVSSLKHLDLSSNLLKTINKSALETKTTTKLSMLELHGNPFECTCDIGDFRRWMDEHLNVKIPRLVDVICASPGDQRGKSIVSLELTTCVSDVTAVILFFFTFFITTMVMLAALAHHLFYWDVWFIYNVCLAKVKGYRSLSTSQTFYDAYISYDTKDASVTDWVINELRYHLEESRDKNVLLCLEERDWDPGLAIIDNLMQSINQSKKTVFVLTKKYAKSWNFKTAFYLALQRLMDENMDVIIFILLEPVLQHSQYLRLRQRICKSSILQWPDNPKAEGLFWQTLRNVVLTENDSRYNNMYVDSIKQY

Toll-like receptor 7 [3] = target: T3, Toll-like receptor 7 (Homo sapiens, UniProt Q9NYK1); assay: Agonist activity at human TLR7 expressed in HEK293 cells incubated for 6 hrs by luciferase reporter gene assay; type: cell-based
T3 sequence (Q9NYK1 whole entry): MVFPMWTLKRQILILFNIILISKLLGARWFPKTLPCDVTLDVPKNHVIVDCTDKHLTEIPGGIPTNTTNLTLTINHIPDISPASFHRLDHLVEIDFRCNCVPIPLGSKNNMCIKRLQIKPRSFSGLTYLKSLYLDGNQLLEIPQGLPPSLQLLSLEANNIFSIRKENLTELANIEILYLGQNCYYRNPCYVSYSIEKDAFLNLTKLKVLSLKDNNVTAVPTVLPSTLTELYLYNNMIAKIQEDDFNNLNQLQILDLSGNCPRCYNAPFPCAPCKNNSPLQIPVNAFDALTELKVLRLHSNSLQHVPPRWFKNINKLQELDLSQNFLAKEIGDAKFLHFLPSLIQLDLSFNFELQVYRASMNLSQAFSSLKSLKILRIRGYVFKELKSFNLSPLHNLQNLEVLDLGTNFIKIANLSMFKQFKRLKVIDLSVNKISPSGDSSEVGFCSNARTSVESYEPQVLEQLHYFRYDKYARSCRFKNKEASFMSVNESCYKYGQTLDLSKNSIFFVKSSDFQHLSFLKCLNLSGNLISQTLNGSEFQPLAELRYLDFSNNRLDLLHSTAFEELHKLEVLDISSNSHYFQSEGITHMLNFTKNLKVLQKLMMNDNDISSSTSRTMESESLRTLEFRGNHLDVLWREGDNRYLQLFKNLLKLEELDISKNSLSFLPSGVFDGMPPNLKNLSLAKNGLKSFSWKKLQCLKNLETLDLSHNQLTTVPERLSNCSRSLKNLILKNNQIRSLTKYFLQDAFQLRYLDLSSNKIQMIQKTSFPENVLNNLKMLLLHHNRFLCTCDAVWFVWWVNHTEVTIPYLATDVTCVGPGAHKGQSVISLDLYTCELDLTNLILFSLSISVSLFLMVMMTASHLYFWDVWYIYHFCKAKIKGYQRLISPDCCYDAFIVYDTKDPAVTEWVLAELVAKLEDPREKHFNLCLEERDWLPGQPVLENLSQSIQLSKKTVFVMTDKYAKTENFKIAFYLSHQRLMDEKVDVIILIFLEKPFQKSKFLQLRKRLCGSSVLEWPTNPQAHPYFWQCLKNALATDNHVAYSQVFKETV
Procedure, shortened: (§2)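 HEK293 stably carrying NF-κB-firefly luciferase reporter plus human TLR7 (best resiquimod-responding clone), maintained under puromycin/blasticidin. 25 000 cells per well in DMEM with 3% FCS.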

[4] = target: T4, Toll-like receptor 7 (Homo sapiens) (UniProt Q9NYK1); assay: Agonist activity at TLR7 in human PBMC assessed as induction of IL-6 secretion in supernatant after 18 hrs relative to resiquimod; type: cell-based
T4 sequence (whole entry): T3 sequence (Q9NYK1 whole entry)
Procedure, shortened: (§3)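 Isolated human PBMCs washed in PBS, resuspended in RPMI1640 with 10% heat-inactivated FBS, pyruvate, HEPES, at 1 × 10⁶ cells/mL. Compounds as in-situ sodium salts from 10 mM aqueous stocks, 3-fold 10-point dilutions from 30 μM.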

[5] = target: T5, Toll-like receptor 7 (Mus musculus) (UniProt P58681); assay: Agonist activity at TLR7 in Balb/c mouse splenocytes assessed as induction of IL-6 secretion in supernatant after 18 hrs relative to resiquimod; type: cell-based; procedure, shortened: as §1
T5 sequence (whole entry): T1 sequence (P58681 whole entry)

[6] = target: T4, Toll-like receptor 7 (Homo sapiens); assay: Agonist activity at human TLR7 expressed in HEK293 cells incubated for 6 hrs by luciferase reporter gene assay relative to resiquimod; type: cell-based; procedure, shortened: as §2
Toll-like receptor 7 [7] = target: T3, Toll-like receptor 7; assay: Agonist activity at TLR7 in human PBMC assessed as induction of IL-6 secretion in supernatant after 18 hrs; procedure, shortened: as §3
[8] = target: T4, Toll-like receptor 7 (Homo sapiens); assay: Agonist activity at TLR7 in human PBMC assessed as IL-6 level in supernatant after 18 hrs; procedure, shortened: as §3
[9] = target: T5, Toll-like receptor 7 (Mus musculus); assay: Agonist activity at TLR7 in Balb/c mouse splenocytes assessed as IL-6 level in supernatant after 18 hrs; type: cell-based; procedure, shortened: as §1

Row | SMILES | EC50 (Toll-like receptor 7 [1]) [nM] | Activity [2] [%] | EC50 (Toll-like receptor 7 [3]) [nM] | %max [4] | %max [5] [%] | %max [6] [%] | EC50 (Toll-like receptor 7 [7]) | EC50 (Toll-like receptor 7 [7]; read-out: EC50) [nM] | Activity [8] [pg/mL] | Activity [9] [pg/mL]
1 | COc1ccc(CCc2cnc3c(N)nc4cc(C(=O)P(=O)(O)O)ccc4c3c2)c(C)c1 | 14000 | < 5 | 5600 | inactive | 117 | 112 | Not Active |  |  | 
2 | COc1ccc(CCc2cnc3c(N)nc4cc(CCP(=O)(O)O)ccc4c3c2)c(C)c1 | 130 | < 5 |  |  | 124 |  |  | 400 |  | 
3 | COc1ccc(CCc2cnc3c(N)nc4cc(/C=C/P(=O)(O)O)ccc4c3c2)c(C)c1 | 2500 | < 5 | 150 |  | 81 |  |  | 1700 |  | 
4 | CCOCc1nc2c(N)nc3ccccc3c2n1CC(C)(C)O |  |  |  |  |  |  |  |  | 12500 | 600
5 | Cc1cc(OCCCP(=O)(O)O)ccc1CCc1cnc2c(N)nc3cc(CCC(=O)O)ccc3c2c1 | 310 | < 5 |  |  | 100 |  |  | 290 |  | 
6 | Cc1ccc2c(c1)nc(N)c1ncc(CCc3ccc(OCCCC(F)(F)P(=O)(O)O)cc3C)cc12 | 3200 | < 5 |  |  | 47 |  |  | 1600 |  | 
7 | COc1ccc(CCc2cnc3c(N)nc4cc(/C=C(\F)P(=O)(O)O)ccc4c3c2)c(C)c1 | 570 | < 5 |  |  | 220 |  |  | 3400 |  | 
8 | COc1ccc(CCc2cnc3c(N)nc4cc(C(=O)C(F)(F)P(=O)(O)O)ccc4c3c2)c(C)c1 | 3400 | < 5 |  |  | 100 |  |  | 7800 |  | 
9 | Cc1ccc2c(c1)nc(N)c1ncc(CCc3ccc(OCCOCCOCCP(=O)(O)O)cc3C)cc12 | 3600 | < 5 | 3100 | 55% | 83 | 94 |  | 8200 |  | 
